In the EternaBench riboswitch data:

Tested on: MS2 coat protein
Experiment: apparent Kd, MS2 coat protein; higher = weaker binding; RNA-MaP array; FMN 200 µM where present
Procedure, shortened: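 The apparent Kd is reported as the median of filtered per-cluster binding-curve fits. To get these curves, designs transcribed by stalled E. coli RNA polymerase on Illumina sequencing-chip clusters were titrated with SNAP-549-labelled MS2 coat protein from 0.7 or 1.5 nM, doubling to 3 µM. Titrations were run without and then with constant ligand in 100 mM Tris-HCl pH 7.5, 80 mM KCl, 4 mM MgCl2, BSA, DTT, yeast tRNA and Tween-20, and green signal was normalised to red-channel RNA signal and control-cluster median Fmax.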

[1] = designed as: OFF switch for flavin mononucleotide, no ligand
[2] = ligand present: flavin mononucleotide, designed as: OFF switch for flavin mononucleotide
[3] = designed as: ON switch for flavin mononucleotide, no ligand
[4] = ligand present: flavin mononucleotide, designed as: ON switch for flavin mononucleotide

| Sequence | apparent Kd [1] [µM] | apparent Kd [2] [µM] | apparent Kd [3] [µM] | apparent Kd [4] [µM] |
| --- | --- | --- | --- | --- |
| AUCAGCUCGUCAGGAUAUACGUCACUGCUUCGGCAGUGUGGUAAGGUCACAUGAGGAUCACCCAUGUAGAAGGGACGAGCUGAU | 0.00832 | 0.12 |  |  |
| GGCAGAUGAGGAUAUACGUGCAAUCAGUGAUCCAGCCAUUAACAUGAGGAUCACCCAUGUAGAAGGCGUUUUCU | 0.115 | 0.195 |  |  |
| UAAGUUGAGGAGAAGGGAGCACAUGAGGAUCACCCAUGUGGUCCUUUGUGCUCAGGAUAUCCAUGGAGCUCCGUCGCGUUCCAU | 0.00449 | 0.00332 |  |  |
| AAAGGACAUGAGGAUCACCCAUGUGAGGAUAUGCUCUACGAACGAAUACACAUGAGAAGCAGAAGGCACAUAAG | 0.151 | 0.247 |  |  |
| CCUUUGAAGAUCCUGGUUUUCGACAUGAGGAUCACCCAUGUGCAGGAUAUCGUGCCAGUGCUGUGCGAGAAGGGCAGUCUCUGC | 0.0171 | 0.0189 |  |  |
| UGGUAACAUGAGGAUCACCCAUGUCAGGAUAUCAGUAAGAAGAGAUUAGAGUAGAAUAUGAGAAGGGACUAUAG | 0.0367 | 0.0304 |  |  |
| GCGCGCGCAGGAUAUACAAUUGUGUGUGGAAACGCGCGCGUACAUGAGGAUCACCCAUGUAGAAGGGUGUGUGU | 0.445 | 0.198 |  |  |
| GGGUACAUCGGAGGAUAUCAUGUAAAUACAUGAGGAUCACCCAUGUCGAUUGAGACAUCGGAGAUUGAGAAGGCCGAUGUACCG |  |  | 0.0745 | 0.534 |
| UAUAUAUAGGCAGGAUAUACAUGAAUAUAUAUAAUAUAAUAUAAUAUAACAUGAGGAUCACCCAUGUAGAAGGGCCAAUAUAUA | 0.0562 | 0.117 |  |  |
| GAUGUAUUCGUAGGAUAUCCGUCGCCACCGUGUGGAGAAGGACGAACAUGAGGAUCACCCAUGUAUCAUGGUGUAGACACUUUC | 0.142 | 0.19 |  |  |
| CCCGUCAUCGAGAAGGCCUCAACAUGAGGAUCACCCAUGUUGUAAUAUGGGAGGAUAUCGAUGAUACAGCUACGUUUCGUAGGG |  |  | 0.0173 | 0.00633 |
| GUAGGGUCAGGAUAUACUGGCUGAGGGAUGUAUUGUAGUUGGUAGAAGGGACAUGAGGAUCACCCAUGUAAGAA | 0.036 | 0.0261 |  |  |
| GGCUAGCCUCAAGGAUAUACGCUCUCAACAAAGAACCGACUACAUGAGGAUCACCCAUGUACCAUGUAGAAGGUGAGGUUAGCC |  |  | 0.906 | 0.0581 |
| GUUUUACAUGAGGAUCACCCAUGUGAGGAUAUAUUGUUAUUUUUAAUAUUUUUUAGUGGUAGAAGGCGCGUGAU | 0.0314 | 0.026 |  |  |
| GGGCACGGAGGAUAUACAUGAGGAUCACCCAUGUGAUUAGGGCAGUACUUGCCGAUCCGUAGAAGGUUGGCCGA | 0.0261 | 0.0268 |  |  |
| CAAAGUUGGUAAGGAUAUCCCACAUUAUUCUGACCCGUGCAAGCUACAUGAGGAUCACCCAUGUGGGAGAAGGUGCGUUAUAGA | 0.121 | 0.16 |  |  |
| CUGAUGUUAGGAUAUCAGGCUGUGCACGAAGACGGGCGGCAUGAGAAGGAACAUGAGGAUCACCCAUGUGACGG | 0.0363 | 0.0776 |  |  |
| CCACGGCACUCGUUGGUACGGGCAGAGGAUAUCGACAUGAGGAUCACCCAUGUGGAUGUAUAUGUCGAGAAGGCUGAUUCGUCU | 0.044 | 0.197 |  |  |
| AUGUGGUGCGUAGGAUAUCAUUGAGGAAAACCCUGAGAAGGACGUGAGGACAUGAGGAUCACCCAUGUGGAUCACCCAUGUCAU | 0.237 | 0.237 |  |  |
| GAAUGUUGAGGAUAUACAUGAGGAUCACCCAUGUGUUAGCAGAGUCUGCCCGUCUUCAGUAGAAGGCAACAUUC | 0.0173 | 0.0424 |  |  |
| GGUCCGUAACAGAAGGCCGUAACUGGUAGUGGCGGAGGAUAUGUGGGCGGCCCUUGACAACAUGAGGAUCACCCAUGUAUGUAA |  |  | 0.335 | 0.0203 |
| CGAGCUGCUGUGAGGAUAUACCUAUGGGUGCGUGGGUAGAAGGCACAUGAGGAUCACCCAUGUCCUGCAGCUCG | 0.255 | 0.344 |  |  |
| CUUUAGUAAGGAUAUCAGCUUAGGAGGUUGGUAAUGAGAGCUGAGAAGGUACAUGAGGAUCACCCAUGUUAGUU | 0.0173 | 0.0197 |  |  |
